APTT, Ki and TT data for two molecules are collected here from ChEMBL document CHEMBL1128727, “Characterization of a class of peptide boronates with neutral P1 side chains as highly selective inhibitors of thrombin” (J Med Chem, 1995).

Test [1] in a line: Concentration of inhibitor required to produce a 2-fold prolongation in activated partial Thromboplastin time (APTT) in human plasma. Type of test: functional. The method in brief:
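Pooled citrated normal human plasma, APTT reagent and inhibitor were incubated for 5 min at 37 °C. Clotting was started with CaCl2 from a 25 mM aqueous solution and timed on a coagulometer. The inhibitor concentration that doubled the APTT was determined in duplicate.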

In a further test the target is Chymotrypsinogen A (Bos taurus, UniProt P00766). Kind of test: Binding affinity against Chymotrypsin. The method in brief:
(§1)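 Enzymes: bovine pancreatic α-chymotrypsin with S-2586 (MeO-Suc-Arg-Pro-Tyr-pNA), human plasma kallikrein with S-2288, porcine pancreatic elastase with Suc-Ala-Ala-Ala-pNA, and bovine pancreatic trypsin. Initial velocity was read at 25 °C over 2 min. A 2 h preincubation was used to screen for slow binding. For competitive inhibitors, Ki came from Lineweaver–Burk plots at five substrate concentrations spanning 10-fold around Km, using at least five points in duplicate.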

The target in test [2] is T1, Plasminogen (Homo sapiens, UniProt P00747). Kind of test: Binding affinity against Plasmin. The method in brief:
(§2)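 Chromogenic pNA assays used human plasma factor Xa with S-2222, human plasmin with S-2251, human kidney urokinase with S-2444, and human plasma activated protein C with S-2366. Rates were read over 2 min at 25 °C. A 2 h enzyme–inhibitor preincubation tested for slow binding. For non-slow binders, Ki came from Lineweaver–Burk plots at five substrate levels over a 10-fold range around Km, using at least five points in duplicate.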

Test [3] deals with T2, Prothrombin (Homo sapiens, UniProt P00734). The test is described as follows: Binding affinity against gamma thrombin. The method in brief: (§3)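 Human α-thrombin or human γ-thrombin was assayed with S-2238 (H-D-Phe-Pip-Arg-pNA), with velocity measured over 2 min at 25 °C. A 2 h preincubation screened for slow binding. For competitive inhibitors, Ki came from Lineweaver–Burk plots at five substrate concentrations over 10-fold around Km; slow binders were fitted to the slow-binding rate equations. At least five points were run in duplicate.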

Test [4] concerns the target Urokinase-type plasminogen activator (Homo sapiens, UniProt P00749). Kind of test: Binding affinity against Urokinase plasminogen activator. The method in brief:
as §2

Test [5] can be described thus: Binding affinity against protein Ca. The method in brief: as §2
The target in test [6] is T2, Prothrombin. The test is described as follows: Binding affinity against thrombin. The method in brief:
as §3

The target in test [7] is T2, Prothrombin. Kind of test: Binding affinity against alpha thrombin. The method in brief: as §3
Test [8] has as its target T1, Plasminogen. Kind of test: Binding affinity against plasmin. The method in brief:
as §2

The next test has as its target T3, Serine protease 1 (Bos taurus, UniProt P00760).
T3 sequence (P00760 whole entry): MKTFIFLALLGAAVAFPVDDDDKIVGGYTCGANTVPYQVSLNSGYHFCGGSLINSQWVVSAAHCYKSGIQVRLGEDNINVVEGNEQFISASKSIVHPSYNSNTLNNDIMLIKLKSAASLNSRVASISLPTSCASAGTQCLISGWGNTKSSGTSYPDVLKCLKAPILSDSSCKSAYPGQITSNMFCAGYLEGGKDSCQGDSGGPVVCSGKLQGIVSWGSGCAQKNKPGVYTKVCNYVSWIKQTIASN
Kind of test: Binding affinity against Trypsin. The method in brief: as §1

For test [9], the target named is T2, Prothrombin. The test is described as follows: Concentration of inhibitor required to produce a 2-fold prolongation in Thrombin time (TT). The method in brief:
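Pooled citrated normal human plasma was incubated with inhibitor for 1 min at 37 °C; the inhibitor was serially diluted in buffer from a DMSO stock. Human α-thrombin was then added from a 5 units/mL solution in 50 mM sodium phosphate, 0.1% PEG, pH 7.4. Clotting was timed on a coagulometer, and the concentration that doubled the thrombin time was determined in duplicate.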

Test [10] deals with Plasma kallikrein (Homo sapiens) (UniProt P03952). The test is described as follows: Binding affinity against plasma kallikrein.
In a further test the target is T4, Cathepsin G (Homo sapiens, UniProt P08311).
T4 sequence (P08311 whole entry): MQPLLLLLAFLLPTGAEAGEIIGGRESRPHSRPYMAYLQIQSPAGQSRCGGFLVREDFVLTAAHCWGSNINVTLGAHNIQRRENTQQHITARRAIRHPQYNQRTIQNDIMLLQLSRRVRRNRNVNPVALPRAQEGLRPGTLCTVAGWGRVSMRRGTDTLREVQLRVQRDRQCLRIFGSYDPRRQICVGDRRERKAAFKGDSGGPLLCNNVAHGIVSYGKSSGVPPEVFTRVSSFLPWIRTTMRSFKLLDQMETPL
Kind of test: Binding affinity against cathepsin G.

Another test deals with Coagulation factor X (Homo sapiens, UniProt P00742). Kind of test: Binding affinity against Coagulation factor X. The method in brief: as §2
Chain of Coagulation factor X (P00742 41-179 limits assumed): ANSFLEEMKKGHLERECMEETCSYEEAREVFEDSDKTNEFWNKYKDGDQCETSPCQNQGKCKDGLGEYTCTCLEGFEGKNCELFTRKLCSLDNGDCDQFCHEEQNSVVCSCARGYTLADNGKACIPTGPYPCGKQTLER
Chain of Coagulation factor X (P00742 235-488 limits assumed): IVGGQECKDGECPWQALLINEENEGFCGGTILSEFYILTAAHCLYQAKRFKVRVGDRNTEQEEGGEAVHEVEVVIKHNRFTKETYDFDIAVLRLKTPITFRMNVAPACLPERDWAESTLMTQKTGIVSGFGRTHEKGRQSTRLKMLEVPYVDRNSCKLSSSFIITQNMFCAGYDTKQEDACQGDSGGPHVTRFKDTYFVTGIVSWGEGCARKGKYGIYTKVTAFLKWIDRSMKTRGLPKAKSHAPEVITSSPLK

T1 sequence (P00747 97-580 limits assumed): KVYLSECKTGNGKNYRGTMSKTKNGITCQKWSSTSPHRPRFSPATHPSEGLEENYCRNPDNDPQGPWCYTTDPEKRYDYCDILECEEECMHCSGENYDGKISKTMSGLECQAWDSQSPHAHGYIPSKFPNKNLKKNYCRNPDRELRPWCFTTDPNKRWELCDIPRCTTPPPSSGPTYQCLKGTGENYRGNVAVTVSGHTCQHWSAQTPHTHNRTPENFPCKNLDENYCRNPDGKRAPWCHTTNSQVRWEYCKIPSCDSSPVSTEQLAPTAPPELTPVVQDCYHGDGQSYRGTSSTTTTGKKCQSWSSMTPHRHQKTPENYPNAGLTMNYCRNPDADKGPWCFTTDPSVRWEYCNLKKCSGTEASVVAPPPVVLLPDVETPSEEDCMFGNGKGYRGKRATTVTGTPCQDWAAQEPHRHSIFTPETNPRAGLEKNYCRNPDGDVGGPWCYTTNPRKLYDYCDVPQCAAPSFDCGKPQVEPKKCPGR
T1 sequence (P00747 581-810 limits assumed): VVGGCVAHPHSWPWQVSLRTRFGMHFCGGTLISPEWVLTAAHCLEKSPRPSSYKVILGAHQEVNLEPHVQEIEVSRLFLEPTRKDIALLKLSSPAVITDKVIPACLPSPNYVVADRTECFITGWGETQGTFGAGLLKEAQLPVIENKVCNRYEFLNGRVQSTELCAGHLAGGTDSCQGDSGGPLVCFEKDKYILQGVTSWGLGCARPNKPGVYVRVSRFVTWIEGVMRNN
Chain of Plasma kallikrein (Homo sapiens) (P03952 whole entry, looked up): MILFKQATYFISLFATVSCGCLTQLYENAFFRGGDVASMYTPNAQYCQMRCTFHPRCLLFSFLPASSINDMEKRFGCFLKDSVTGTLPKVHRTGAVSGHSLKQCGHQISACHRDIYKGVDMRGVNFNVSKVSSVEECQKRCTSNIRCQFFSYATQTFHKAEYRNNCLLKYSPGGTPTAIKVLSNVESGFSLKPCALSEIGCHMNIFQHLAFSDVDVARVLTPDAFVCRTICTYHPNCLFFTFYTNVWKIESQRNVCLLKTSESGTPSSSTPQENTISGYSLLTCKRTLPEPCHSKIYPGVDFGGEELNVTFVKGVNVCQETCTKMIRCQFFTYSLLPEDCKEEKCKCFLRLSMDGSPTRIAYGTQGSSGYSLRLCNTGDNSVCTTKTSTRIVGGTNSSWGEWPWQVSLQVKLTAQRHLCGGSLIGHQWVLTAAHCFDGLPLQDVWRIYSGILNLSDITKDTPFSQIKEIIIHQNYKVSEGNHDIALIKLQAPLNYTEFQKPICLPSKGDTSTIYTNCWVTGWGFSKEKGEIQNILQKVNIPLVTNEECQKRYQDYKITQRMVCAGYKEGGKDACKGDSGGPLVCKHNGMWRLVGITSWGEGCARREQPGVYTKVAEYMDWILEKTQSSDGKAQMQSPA

In turn, `CCC(C)(C)C(NC(=O)[C@@H]1CCCN1C(=O)[C@@H](NC(=O)OCc1ccccc1)C(c1ccccc1)c1ccccc1)B1O[C@@H]2CC3CC(C3(C)C)[C@]2(C)O1` (stereo partly drawn) returned an APTT in test [1] of 50 µM. For the same molecule, the Ki is 2890 nM on Chymotrypsinogen A; 17000 nM at Plasminogen [2]; 34 nM at Prothrombin [3]; greater than 63000 nM in test [4]; greater than 63000 nM in test [5]; 82 nM on Prothrombin [6]. The Ki was 28 nM on Prothrombin [7], 17000 nM at Plasminogen [8], 560 nM at Serine protease 1 and greater than 63000 nM in test [10]. The TT at Prothrombin [9] was 21 µM.
`CCCCCC(NC(=O)[C@@H]1CCCN1C(=O)[C@@H](NC(=O)OCc1ccccc1)C(c1ccccc1)c1ccccc1)B1O[C@@H]2CC3CC(C3(C)C)[C@]2(C)O1` (stereo partly drawn): the Ki came to 14300 nM on Cathepsin G; 1200 nM on Chymotrypsinogen A; 27 nM at Prothrombin [3]; 540000 nM in test [4]; 53000 nM in test [5]; 13000 nM on Coagulation factor X. Moreover, the Ki on Prothrombin [6] is 42 nM; on Prothrombin [7] it was 42 nM; at Plasminogen [8] it was 24000 nM; on Serine protease 1, 450 nM; in test [10], 160000 nM.

Usually Ki stands for a measure of affinity in units of concentration, obtained from inhibition or displacement. Low values mean higher affinity, high ones lower affinity.
